For 12 molecules, Activity results are on record in ChEMBL document CHEMBL5390270, “Synthesis, anti-inflammatory activity, inverse molecular docking, and acid dissociation constants of new naphthoquinone-thiazole hybrids” (Bioorg Med Chem, 2023).

Holding throughout (assay type): functional, cell-based
Assay [1] has as its system J774.2. Briefly: Antiproliferative activity against LPS-stimulated mouse J774.2 cells assessed as reduction in cell viability at 1 to 5 ug/mL incubated for 1 day by trypan blue staining analysis. Particulars: dose 1-5 µg/ml. A digest of the protocol: (§1)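 J774.2 macrophages in RPMI 1640 with 10 % FBS, antibiotics and sodium pyruvate, 37 °C, 5 % CO₂. Cells were exposed for 1 day to molecules at 1, 2 and 5 µg/mL with or without LPS, with SA at 5 µg/mL as control. Supernatants were removed, cells washed in PBS, then counted with trypan blue to give viability. N = 3.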

In assay [2] the test system is J774.2. Description: Antiproliferative activity against LPS-stimulated mouse J774.2 cells assessed as reduction in cell viability at 1 to 5 ug/mL incubated for 1 day in presence of LPS by trypan blue staining analysis. Particulars: dose 1-5 µg/ml. A digest of the protocol:
as §1

Assay [3] has as its system J774.2. Briefly: Antiinflammatory activity in mouse J774.2 cells assessed as reduction in TNF-alpha level at 1 to 5 ug/mL […] by ELISA analysis. Particulars: dose 1-5 µg/ml. A digest of the protocol:
(§2)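 J774.2 macrophages were cultured in RPMI 1640 with 10 % FBS, antibiotics and sodium pyruvate at 37 °C, 5 % CO₂. Cells received molecules at 1, 2 and 5 µg/mL for 1 day without LPS. Supernatant TNF-α or IL6 was quantified by sandwich ELISA with TMB read-out at 450 nm. N = 3.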
On the technique in general: An ELISA detects its analyte on a solid surface through an enzyme-linked reagent.

For assay [4], the system named is J774.2. Description: Antiinflammatory activity in LPS-stimulated mouse J774.2 cells assessed as reduction in IL-6 production at 1 to 5 ug/ml […] by ELISA analysis. Particulars: dose 1-5 µg/ml. A digest of the protocol:
(§3)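 J774.2 macrophages in RPMI 1640 with 10 % FBS, 1 % penicillin/streptomycin and sodium pyruvate, 24-well plates, 37 °C, 5 % CO₂. Cells were stimulated for 1 day with test molecules at 1, 2 and 5 µg/mL plus LPS. SA at 5 µg/mL served as control. Supernatant TNF-α or IL6 was read by sandwich ELISA: biotin-antibody, streptavidin-HRP, TMB, absorbance at 450 nm. N = 3.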

Assay [5] has as its system J774.2. Description: Antiinflammatory activity in mouse J774.2 cells assessed as reduction in IL-6 production at 1 to 5 ug/mL […] by ELISA analysis. Particulars: dose 1-5 µg/ml. A digest of the protocol: as §2
Assay [6] deals with J774.2. Briefly: Antiinflammatory activity in LPS-stimulated mouse J774.2 cells assessed as reduction in TNF-alpha level at 1 to 5 ug/mL incubated for 12 hrs by ELISA analysis. Particulars: dose 1-5 µg/ml, time 24.0 hrs, in the assay text read “24 hrs” for “12 hrs”. A digest of the protocol:
as §3

The subject of assay [7] is J774.2. Briefly: Antiinflammatory activity in LPS-stimulated mouse J774.2 cells assessed as reduction in TNF-alpha level at 5 ug/mL incubated for 12 hrs by ELISA analysis. The settings on record: dose 5.0 µg/ml, time 24.0 hrs, in the assay text read “24 hrs” for “12 hrs”. A digest of the protocol:
as §3

For assay [8], the system named is J774.2. Briefly: Antiinflammatory activity in LPS-stimulated mouse J774.2 cells assessed as reduction in IL-6 production at 2 to 5 ug/ml […] by ELISA analysis. The settings on record: dose 2-5 µg/ml. A digest of the protocol:
as §3

The test system of assay [9] is J774.2. Description: Antiinflammatory activity in LPS-stimulated mouse J774.2 cells assessed as reduction in TNF-alpha level at 1 to 2 ug/mL […] by ELISA analysis. Particulars: dose 1-2 µg/ml. A digest of the protocol: as §3
Assay [10] deals with J774.2. Briefly: Antiinflammatory activity in LPS-stimulated mouse J774.2 cells assessed as reduction IL-6 production at 2 to 5 ug/mL incubated for […] by ELISA analysis. Particulars: dose 2-5 µg/ml. A digest of the protocol:
as §3

The test system of assay [11] is J774.2. Briefly: Antiinflammatory activity in LPS-stimulated mouse J774.2 cells assessed as reduction in IL-6 production at 1 ug/ml incubated for […] by ELISA analysis. Particulars: dose 1.0 µg/ml. A digest of the protocol: as §3
Assay [12] concerns J774.2. Briefly: Antiinflammatory activity in LPS-stimulated mouse J774.2 cells assessed as reduction IL-6 production at 5 ug/mL […] by ELISA analysis. Particulars: dose 5.0 µg/ml. A digest of the protocol:
as §3

Calls of active or inactive are those of the source. No cut-off for these calls is given here.

`NC1=C(n2c(-c3ccc(Br)cc3)cs/c2=N\C(=O)c2cccc([N+](=O)[O-])c2)C(=O)c2ccccc2C1=O`: the result with J774.2 [1], in the assay on J774.2 [2], with J774.2 [3] and with J774.2 [5] was inactive. For the same molecule, in the assay on J774.2 [4], the outcome was Active.
Take `NC1=C(n2c(-c3ccc(Br)cc3)cs/c2=N\C(=O)c2ccc([N+](=O)[O-])cc2)C(=O)c2ccccc2C1=O`: the result in the assay on J774.2 [1], in the assay with J774.2 [2], in the assay with J774.2 [3] and in the assay with J774.2 [5] was inactive. The outcome in the assay with J774.2 [6] was Active.
Take `NC1=C(n2c(-c3ccccc3)cs/c2=N\C(=O)c2ccc(Cl)c([N+](=O)[O-])c2)C(=O)c2ccccc2C1=O`: the result in the assay with J774.2 [1], in the assay on J774.2 [2], with J774.2 [3] and in the assay on J774.2 [5] was inactive. The outcome in the assay with J774.2 [4] was Active.
Consider `NC1=C(n2c(-c3ccc(Cl)cc3)cs/c2=N\C(=O)c2ccc([N+](=O)[O-])cc2)C(=O)c2ccccc2C1=O`, for which the result in the assay with J774.2 [1], in the assay on J774.2 [2], in the assay on J774.2 [3] and in the assay on J774.2 [5] was inactive. Moreover, the result in the assay on J774.2 [6] was Active.
On to `NC1=C(n2c(-c3ccc(Cl)cc3)cs/c2=N\C(=O)c2cccc([N+](=O)[O-])c2)C(=O)c2ccccc2C1=O`, for which the outcome with J774.2 [1], in the assay on J774.2 [2], in the assay with J774.2 [3] and with J774.2 [5] was inactive. Besides, the outcome in the assay on J774.2 [7] and in the assay with J774.2 [8] was Active.
As for `NC1=C(n2c(-c3ccc(F)cc3)cs/c2=N\C(=O)c2ccc(Cl)c([N+](=O)[O-])c2)C(=O)c2ccccc2C1=O`, the outcome in the assay with J774.2 [1], in the assay on J774.2 [2], in the assay on J774.2 [3] and in the assay on J774.2 [5] was inactive.
For the molecule `NC1=C(n2c(-c3ccccc3)cs/c2=N\C(=O)c2ccc([N+](=O)[O-])cc2)C(=O)c2ccccc2C1=O`, the outcome with J774.2 [1], in the assay with J774.2 [2], with J774.2 [6], in the assay with J774.2 [3] and in the assay on J774.2 [5] was inactive.
Regarding `NC1=C(n2c(-c3ccc(F)cc3)cs/c2=N\C(=O)c2cccc([N+](=O)[O-])c2)C(=O)c2ccccc2C1=O`, the outcome with J774.2 [1], in the assay with J774.2 [2], in the assay with J774.2 [3] and in the assay on J774.2 [5] was inactive.
For `NC1=C(n2c(-c3ccccc3)cs/c2=N\C(=O)c2cccc([N+](=O)[O-])c2)C(=O)c2ccccc2C1=O`, the result in the assay with J774.2 [1], in the assay with J774.2 [2], in the assay on J774.2 [3], with J774.2 [5] and in the assay with J774.2 [9] was inactive. The outcome in the assay on J774.2 [7] was Active.
Take `NC1=C(n2c(-c3ccc(Cl)cc3)cs/c2=N\C(=O)c2ccc(Cl)c([N+](=O)[O-])c2)C(=O)c2ccccc2C1=O`: the outcome in the assay with J774.2 [1], in the assay on J774.2 [2], with J774.2 [3], in the assay with J774.2 [5] and with J774.2 [11] was inactive. Also, in the assay on J774.2 [10], the outcome was Active.
Turning to `NC1=C(n2c(-c3ccc(F)cc3)cs/c2=N\C(=O)c2ccc([N+](=O)[O-])cc2)C(=O)c2ccccc2C1=O`, the outcome with J774.2 [1], in the assay with J774.2 [2], in the assay on J774.2 [3] and in the assay on J774.2 [5] was inactive. In the assay on J774.2 [6], the outcome was Active.
Consider `NC1=C(n2c(-c3ccc(Br)cc3)cs/c2=N\C(=O)c2ccc(Cl)c([N+](=O)[O-])c2)C(=O)c2ccccc2C1=O`, for which the outcome in the assay on J774.2 [1], in the assay on J774.2 [2], in the assay with J774.2 [3] and in the assay with J774.2 [5] was inactive. For the same molecule, the outcome in the assay with J774.2 [12] was Active.
